Data set [1] deals with Plasma. In words: Metabolic stability in rat plasma. It is filed as ADME, cell-free.
Data set [2] can be described thus: Half life in rat. It is filed as ADME, organism-based. The note with it: in vivo.
The nature of data set [3]: Clearance in iv dosed rat. It is filed as ADME, organism-based. As to conditions: in vivo.
Data set [4] can be described thus: Clearance in dog. As to conditions: in vivo. It is filed as ADME, organism-based, Canis lupus familiaris.
Data set [5] can be described thus: Oral bioavailability in rat. It is filed as ADME, organism-based. The note with it: in vivo.
A short description of data set [6]: Bioavailability in dog. It is filed as ADME, organism-based, Canis lupus familiaris. The note with it: in vivo.
The target of data set [7] is T1, Protein deacetylase HDAC6 (Homo sapiens, UniProt Q9UBN7).
T1 sequence (Q9UBN7 whole entry): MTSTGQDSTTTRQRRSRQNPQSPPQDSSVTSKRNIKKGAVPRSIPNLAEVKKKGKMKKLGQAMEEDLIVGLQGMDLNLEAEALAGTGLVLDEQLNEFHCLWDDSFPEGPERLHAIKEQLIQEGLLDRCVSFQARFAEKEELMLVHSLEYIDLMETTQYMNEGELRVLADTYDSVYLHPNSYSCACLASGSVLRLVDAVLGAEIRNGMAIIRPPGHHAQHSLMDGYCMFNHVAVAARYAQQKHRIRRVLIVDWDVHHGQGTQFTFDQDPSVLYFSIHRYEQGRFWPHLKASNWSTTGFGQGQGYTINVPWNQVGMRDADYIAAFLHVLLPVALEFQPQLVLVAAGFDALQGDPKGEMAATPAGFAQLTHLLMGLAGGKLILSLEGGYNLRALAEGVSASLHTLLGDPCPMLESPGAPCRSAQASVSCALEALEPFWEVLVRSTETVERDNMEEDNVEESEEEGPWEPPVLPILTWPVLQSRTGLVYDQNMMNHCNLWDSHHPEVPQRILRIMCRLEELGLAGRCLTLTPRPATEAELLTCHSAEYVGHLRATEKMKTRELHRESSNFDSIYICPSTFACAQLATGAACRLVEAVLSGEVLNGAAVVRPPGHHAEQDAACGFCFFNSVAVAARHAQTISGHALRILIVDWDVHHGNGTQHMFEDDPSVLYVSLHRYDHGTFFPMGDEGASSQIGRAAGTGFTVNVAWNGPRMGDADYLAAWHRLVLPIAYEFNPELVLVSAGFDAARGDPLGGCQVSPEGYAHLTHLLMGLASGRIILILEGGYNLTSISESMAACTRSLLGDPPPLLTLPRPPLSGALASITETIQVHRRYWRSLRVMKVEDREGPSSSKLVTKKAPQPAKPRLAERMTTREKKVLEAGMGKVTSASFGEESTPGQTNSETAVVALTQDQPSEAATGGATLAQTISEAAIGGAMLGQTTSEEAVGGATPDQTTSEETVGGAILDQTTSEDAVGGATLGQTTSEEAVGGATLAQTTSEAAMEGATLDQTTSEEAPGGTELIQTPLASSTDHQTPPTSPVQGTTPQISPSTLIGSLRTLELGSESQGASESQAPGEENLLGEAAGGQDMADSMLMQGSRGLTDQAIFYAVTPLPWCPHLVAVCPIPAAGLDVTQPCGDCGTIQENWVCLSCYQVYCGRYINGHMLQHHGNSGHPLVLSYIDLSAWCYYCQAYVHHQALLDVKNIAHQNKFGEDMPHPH
Description: Inhibition of human recombinant His-tagged HDAC6 expressed in baculovirus. The gist of the method: (§1)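 Enzyme preincubated with inhibitor 10 min at ambient temperature in 25 mM Hepes pH 8.0, 137 mM NaCl, 1 mM MgCl₂, 2.7 mM KCl. Coumarin-labeled acetyl-lysine substrate then added, incubated at 37 °C. Quenched with trypsin (1 mg/mL final) and TSA (1 μM final). Fluorescence read; IC50 from dose–response curves. Values are means of at least two experiments.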

A short description of data set [8]: Volume of distribution at steady state in rat. The data set is classed as ADME, organism-based. As to conditions: in vivo, read-out: Vdss.
Data set [9] has as its target Histone deacetylase 1 (Homo sapiens, UniProt Q13547). In words: Inhibition of human recombinant FLAG-tagged HDAC1 expressed in baculovirus. The gist of the method: as §1
In data set [10] the target is Histone deacetylase. In words: Inhibition of HDAC in HEK293T cells by whole cell assay. It is filed as cell-based, Homo sapiens. The note with it: hek-293t. The gist of the method:
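Cultured 293T cells exposed to inhibitors for 16 h, then given the membrane-permeable substrate Boc-Ac-Lys-AMC for 90 min at 37 °C. Quenched with trypsin (1 mg/mL final) and TSA, then lysed in 1% NP-40. Fluorescence read at Ex 360/Em 470 nm; IC50 reported. Values are means of at least two experiments.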

Data set [11] relates to Plasma. In words: Metabolic stability in human plasma. It is filed as ADME, cell-free.
A short description of data set [12]: Half life in dog. It is filed as ADME, organism-based, Canis lupus familiaris. The note with it: in vivo.

For orientation: half-life means how long it takes for the measured level to halve. Low values mean rapid decline, high ones slow decline. What is called clearance is a measure of how efficiently the substance is removed, as volume per time. As usually defined, the bioavailability is the share of a dose that reaches the circulation, judged against a reference dose that is usually intravenous. What is called IC50 is the concentration needed to halve the response being measured.

Sequence of Histone deacetylase 1 (Q13547 whole entry): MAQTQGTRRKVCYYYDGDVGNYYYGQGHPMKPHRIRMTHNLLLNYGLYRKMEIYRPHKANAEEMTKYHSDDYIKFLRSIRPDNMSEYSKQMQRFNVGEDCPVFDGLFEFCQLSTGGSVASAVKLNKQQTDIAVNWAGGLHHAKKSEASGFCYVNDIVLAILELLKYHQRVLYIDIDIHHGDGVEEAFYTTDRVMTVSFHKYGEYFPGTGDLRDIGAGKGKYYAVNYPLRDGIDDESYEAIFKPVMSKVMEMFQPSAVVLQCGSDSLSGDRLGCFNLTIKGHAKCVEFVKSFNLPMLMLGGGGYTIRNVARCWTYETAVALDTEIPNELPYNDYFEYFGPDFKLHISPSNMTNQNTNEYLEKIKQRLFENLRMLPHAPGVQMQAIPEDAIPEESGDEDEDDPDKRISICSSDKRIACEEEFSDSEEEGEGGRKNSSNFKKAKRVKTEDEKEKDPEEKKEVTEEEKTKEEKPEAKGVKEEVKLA

On to `NS(=O)(=O)NCCCC[C@H](NC(=O)OCc1ccccc1)c1nc2cc(-c3cccs3)ccc2[nH]1`, for which the Stability entry in data set [1] and in data set [11] was “Stable” each time. Further, the half-life in data set [2] is 1.2 h; in data set [12], 5.7 h. The clearance in [3] is 6.83 mL/min/kg; in data set [4], 8.5 mL/min/kg. Besides, the bioavailability is 0.5% in data set [5] and 6% in data set [6]. Further, the IC50 was found to be 480 nM in [7], 200 nM in data set [9] and 620 nM in [10]. Also, the Vd in data set [8] was 0.03 L/kg.

Source of the values: ChEMBL document CHEMBL1153367, “Synthesis and evaluation of lysine derived sulfamides as histone deacetylase inhibitors” (Bioorg Med Chem Lett, 2009).
